Laboratory results published in the EternaBench riboswitch data.

Tested on: MS2 coat protein
Experiment: apparent Kd, MS2 coat protein; higher = weaker binding; RNA-MaP array; FMN 200 µM where present
In short: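 Green signal from SNAP-549-labelled MS2 coat protein was normalised to red-channel RNA signal and to the median Fmax of control clusters. The protein was titrated from 0.7 or 1.5 nM, doubling to 3 µM, without and then with constant ligand, over designs transcribed by stalled E. coli RNA polymerase on Illumina sequencing-chip clusters, in 100 mM Tris-HCl pH 7.5, 80 mM KCl, 4 mM MgCl2, BSA, DTT, yeast tRNA and Tween-20. The apparent Kd is the median of filtered per-cluster binding-curve fits.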

[1] = designed as: OFF switch for flavin mononucleotide, no ligand
[2] = ligand present: flavin mononucleotide, designed as: OFF switch for flavin mononucleotide
[3] = designed as: ON switch for flavin mononucleotide, no ligand
[4] = ligand present: flavin mononucleotide, designed as: ON switch for flavin mononucleotide

GGUACUCAAAGAGUACUGUUUUGAACAUGAGGAUCACCCAUGUAGGAUAUGCGAGUUUUGAAUUUGCAGAAGGACAUUUUUAGC
apparent Kd [1]: 0.0172 µM | apparent Kd [2]: 0.0189 µM

GGUCCAAUAUGAGGAUAUAGCAUCUUAUUGAUGCUAGAAGGCGUGUCGGUAGACAUGAGGAUCACCCAUGUAUUACAAUGGACC
apparent Kd [3]: 0.11 µM | apparent Kd [4]: 0.0294 µM

GGUCCAUUAUGAGGAUAUGGCACCUUAUUGGUGCCAGAAGGCAUAUGUCUUCACAUGAGGAUCACCCAUGUAAUAAAUUGGACC
apparent Kd [3]: 0.0174 µM | apparent Kd [4]: 0.0195 µM

GGUCGUCACAUAUACAUGAGGAUCACCCAUGUCAAAAGACAUGAGGAUAUGGAUCCUAAUUGGAUCCAGAAGGCAUGGACGACC
apparent Kd [3]: 0.986 µM | apparent Kd [4]: 0.0473 µM

GGUCGUCACAUAUACAUGAGGAUCACCCAUGUGAAAACACAUGAGGAUAUGGAUCCUAAUUGGAUCCAGAAGGCAUGGACGACC
apparent Kd [3]: 0.0421 µM | apparent Kd [4]: 0.00763 µM

GGUCGUCACAUUAACAUGAGGAUCACCCAUGUAAAAUAACAUGAGGAUAUGCAUCCUAAUUGGAUGCAGAAGGCAUGGACGACC
apparent Kd [3]: 0.00786 µM | apparent Kd [4]: 0.00602 µM

GGUCGUCAGAUUAACAUGAGGAUCACCCAUGUCUUUUGACAUGAGGAUAUGGAUCCUAAUUGGAUCCAGAAGGCAUGGACGACC
apparent Kd [3]: 1.17 µM | apparent Kd [4]: 0.104 µM

GGUCUGACAUAAGGAUAUGCUCAGGAUAACUGAGCAGAAGGUAUGUGAAAACAUGAGGAUCACCCAUGUGAUCAAUACAGACCA
apparent Kd [3]: 0.0188 µM | apparent Kd [4]: 0.0195 µM

GGUGCGUAUGUGAGGAUAUGCUGGUCCUUGGAUCAGCAGAAGGCACAUGAGGAUCACCCAUGUGGUGUCGUACG
apparent Kd [1]: 0.0689 µM | apparent Kd [2]: 0.516 µM

GGUGCGUAUGUGAGGAUAUGCUGGUCCUUGGAUCAGCAGAAGGCACAUGAGGAUCACCCAUGUGGUGUCGUCCC
apparent Kd [1]: 0.426 µM | apparent Kd [2]: 0.0211 µM

GGUGCGUAUGUGAGGAUAUGCUGGUCCUUGGCUCGGCAGAAGGCACAUGAGGAUCACCCAUGUGGUGUCGUUCC
apparent Kd [1]: 0.0525 µM | apparent Kd [2]: 0.222 µM

GGUGCGUUUGUGAGGAUAUGCUGGUCCUUGGAUCAGCAGAAGGCACAUGAGGAUCACCCAUGUGGUGUCCCUCC
apparent Kd [1]: 0.168 µM | apparent Kd [2]: 0.291 µM

GGUGGAAGCACAGGAUAUGUUGAUUUUAUGGUGUUACAUGAGGAUCACCCAUGUCCGCGAUUCUAACAGAAGGGUGCAUGGAUG
apparent Kd [3]: 0.543 µM | apparent Kd [4]: 0.0599 µM

GGUGGACAUGAGGAUCACCCAUGUGAGGAUAUCGGCCGGUUCGUGGUGGCUGGCUUCUCGAGAAGGCGCAUAGU
apparent Kd [1]: 0.0558 µM | apparent Kd [2]: 0.0657 µM

GGUGGACAUGAGGAUCACCCAUGUGAGGAUAUCGGCUGUCUACUCGCUGACGGCUGCUCGAGAAGGCGCAUUGU
apparent Kd [1]: 0.0454 µM | apparent Kd [2]: 0.0616 µM

GGUGGGUUGCUGCCGGCACAUGAGGAUCACCCAUGUUUUGGGAAGGAUAUGGUACCUUUUUGGUGCCAGAAGGUCCCGUUGGUG
apparent Kd [3]: 0.733 µM | apparent Kd [4]: 1 µM

GGUGGUGAGCAAGGAUAUCGCCACUGCGUGACCUCACAACGGAUACAUGAGGAUCACCCAUGUGGCGAGAAGGUGCGGGAACGG
apparent Kd [1]: 0.0294 µM | apparent Kd [2]: 0.044 µM

GGUGUACAUGAGGAUCACCCAUGUCGACCGCUCACAGGAUAUUUAAUACAAACUGGUAGCGGAGAAGGGUGAGGAA
apparent Kd [3]: 0.295 µM | apparent Kd [4]: 0.312 µM

GGUGUCAUCGAGAAGGCCUCAACAUGAGGAUCACCCAUGUUGUAAUAUGGGAGGAUAUCGAUGAUACAGCUACGUUUCGUAGCG
apparent Kd [3]: 0.0199 µM | apparent Kd [4]: 0.00657 µM

GGUUAAUAUCGAGGAUAUGUCUAGACACAUGAGGAUCACCCAUGUAUGUGUAUAGAAGGCGAUAUUAACAGCAUGUUACAUGCG
apparent Kd [3]: 0.0388 µM | apparent Kd [4]: 0.0164 µM

GGUUAAUGCAAGGAUAUGCUAUUAUUUUAUUUUGCAGAAGGUGCAACAUGAGGAUCACCCAUGUUGGAGGGUUU
apparent Kd [1]: 0.0198 µM | apparent Kd [2]: 0.0261 µM

GGUUGACAUAGUCAUCCUUAACGAACAUGAGGAUCACCCAUGUAGGAUAUGCUACUCAAAGAGUAGCAGAAGGGCGUGUGUCUU
apparent Kd [1]: 0.0283 µM | apparent Kd [2]: 0.0361 µM

GGUUGGCGAGGAUAUACAUGAGGAUCACCCAUGUGGUCCUAAAAUAAAAUAAACCUUUGUAGAAGGCGCGGGUC
apparent Kd [1]: 0.268 µM | apparent Kd [2]: 0.428 µM

GGUUGGCGAGGAUAUACAUGAGGAUCACCCAUGUGGUCCUGUGGCUGGUCUUAACUUUGUAGAAGGCGCGGGUC
apparent Kd [1]: 0.066 µM | apparent Kd [2]: 0.0828 µM

GGUUGUCAUCGUCAUCCUUUCGGUACAUGAGGAUCACCCAUGUAGGAUAUGCUGCGCUCGGUGUGGCAGAAGGGCGUGUGUGUU
apparent Kd [1]: 0.0238 µM | apparent Kd [2]: 0.0403 µM

GGUUGUCAUCGUCAUCCUUUCUGUACAUGAGGAUCACCCAUGUAGGAUAUGCUGCUCUCGGUGUGGCAGAAGGGCGUGUGUCUU
apparent Kd [1]: 0.0342 µM | apparent Kd [2]: 0.0376 µM

GGUUGUGUGUAAGGAUAUGCAUCACUGAGAAAUUUAGUGAGGAAGAUCACAUGAGGAUCACCCAUGUAGAAGGUACACACGUGG
apparent Kd [1]: 0.0106 µM | apparent Kd [2]: 0.0501 µM

GGUUUGCGGCAGGAUAUCCAUCCGCGGUGUGGUGGAGAAGGGCUGACAUGAGGAUCACCCAUGUGCGUCCUGUU
apparent Kd [1]: 0.0251 µM | apparent Kd [2]: 0.0305 µM

GUAAAUCAUGUAGGAUAUGCAUGGCGAAGCUACGCAGAAGGACAUGAGGAUCACCCAUGUCUGUCCGUCUGGAUACAGACGGAC
apparent Kd [1]: 0.0246 µM | apparent Kd [2]: 0.195 µM

GUAAGUACGAGAGGAUAUUGACAUGAGGAUCACCCAUGUAUUUGGGAGUGUUCACUGAAUUCUUACGAGAAGGCUUGUACAUAC
apparent Kd [1]: 0.221 µM | apparent Kd [2]: 0.22 µM

GUACAGUAGUGAGGAUAUACGAGAUCGAUAGAUCGGCGAUCCAAUUAUACAUGAGGAUCACCCAUGUAGAAGGCACUUCUGUAC
apparent Kd [1]: 0.00837 µM | apparent Kd [2]: 0.0669 µM

GUACAGUAGUGAGGAUAUACGAGAUCGAUAGAUCGGCGAUCCAUUAAUACAUGAGGAUCACCCAUGUAGAAGGCACUUCUGUAC
apparent Kd [1]: 0.00584 µM | apparent Kd [2]: 0.0825 µM

GUACCUUAUGAGAAGGCGAUCAUGAAACAUGAUCGAGGAUAUCAUGUAAACAUGAGGAUCACCCAUGUAUGGGUAUUAUGGUAA
apparent Kd [3]: 0.0318 µM | apparent Kd [4]: 0.0102 µM

GUACGUGGACAGAAGGUGACAUGAGGAUCACCCAUGUUAGCUCGGGUACGAGCGAUCCGCGUGAUUGAGGAUAUGUCUGCGGGC
apparent Kd [1]: 0.0397 µM | apparent Kd [2]: 0.059 µM

GUAGAGUAAGGAUAUGGUGAAUAGGAUAGAAUGGUUAGAAACCAGAAGGUACAUGAGGAUCACCCAUGUAAUGU
apparent Kd [1]: 0.021 µM | apparent Kd [2]: 0.0211 µM

GUAGAGUAAGGAUAUGUAGAAUAGGAUAGAAUGGUUAGAAUACAGAAGGUACAUGAGGAUCACCCAUGUAAUGU
apparent Kd [1]: 0.0177 µM | apparent Kd [2]: 0.0196 µM

GUAGCAACAUGAGGAUCACCCAUGUAGGAUAUCGCUAUUGUAAUCAUGAAACAUGAUUACAAUAGCGAGAAGGACAUUGGCUAC
apparent Kd [1]: 0.00706 µM | apparent Kd [2]: 0.0108 µM

GUAGCAAUCGGAGGAUAUUCAUGAAACAUGAGGAUCACCCAUGUUAAUUUGGGAGAAGGCCGAUUGCUACAAGAGCGAAAGCUC
apparent Kd [3]: 0.00814 µM | apparent Kd [4]: 0.00535 µM

GUAGCAUAAUCAGGAUAUUCAGCGAAUAGAUAGACAUGAGGAUCACCCAUGUGGCGAAAGCCUCGGGAGAAGGGAUAAUGCUAC
apparent Kd [3]: 0.168 µM | apparent Kd [4]: 0.054 µM

GUAGCAUACCAAGGAUAUUCAGGGCUUGGAUAGACAUGAGGAUCACCCAUGUGGCGAAAGUCAAGGGAGAAGGUGGUAUGCUAC
apparent Kd [3]: 0.0176 µM | apparent Kd [4]: 0.0135 µM

GUAGCAUACCAAGGAUAUUUAGGGCUUUGAUAGACAUGAGGAUCACCCAUGUGGCGUUAGUCACGGGAGAAGGUGGUAUGCUAC
apparent Kd [3]: 0.383 µM | apparent Kd [4]: 0.0819 µM

GUAGCAUACCGAGGAUAUUCAGGGCGUGGAUAUACAUGAGGAUCACCCAUGUGGCGGAAGCCUAGGGAGAAGGCGGGAUGCUAC
apparent Kd [3]: 0.0223 µM | apparent Kd [4]: 0.0155 µM

GUAGCAUACCGAGGAUAUUCAGGGCGUGGGUAAACAUGAGGAUCACCCAUGUGGCGAAAGCCUAGGGAGAAGGCGGAAUGCUAC
apparent Kd [3]: 0.151 µM | apparent Kd [4]: 0.13 µM

GUAGCAUACCGAGGAUAUUCAUACCGGAAACGGACAUGAGGAUCACCCAUGUGGCGAAAGCCUUGGGAGAAGGCGGUAUGCUAC
apparent Kd [3]: 0.638 µM | apparent Kd [4]: 0.0228 µM

GUAGCAUACCGAGGAUAUUCAUACCGGAAACGGACAUGAGGAUCACCCAUGUUGCGAAAGCAUUGGGAGAAGGCGGAAUGCUAC
apparent Kd [3]: 0.919 µM | apparent Kd [4]: 0.0558 µM

GUAGCAUACCGAGGAUAUUCAUAUAAUACAUGAGGAUCACCCAUGUUAUAUAGGCGAAAGCCUUGGGAGAAGGCGGAAUGCUAC
apparent Kd [4]: 0.0108 µM

GUAGCAUACCGAGGAUAUUCAUCCGGAAACGGACAUGAGGAUCACCCAUGUGCAGAAAACUGCUGGGAGAAGGCGGAAUGCUAC
apparent Kd [3]: 0.0897 µM | apparent Kd [4]: 0.0169 µM

GUAGCAUACCGAGGAUAUUCUGGGCUUAAAUAAACAUGAGGAUCACCCAUGUGGCGAAAGCCUAGGGAGAAGGCGGAAUGCUAC
apparent Kd [3]: 0.0137 µM | apparent Kd [4]: 0.013 µM

GUAGCAUACGGAGGAUAUUCAUACCGGAAACGGACAUGAGGAUCACCCAUGUGGCGAAAGCCUUGGGAGAAGGCCGUAUGCUAC
apparent Kd [3]: 0.671 µM | apparent Kd [4]: 0.0219 µM

GUAGCAUAGACAGGAUAUUCAUAUAAUAAAUAAACAUGAGGAUCACCCAUGUGGCGAAAGCCUUGGGAGAAGGGUCAAUGCUAC
apparent Kd [3]: 1.07 µM | apparent Kd [4]: 0.0821 µM

GUAGCUACAUGAGGAUCACCCAUGUAGGAUAUCGCUAUUGUAAUCAUGUUACAUGAUUACAAUAGCGAGAAGGACGUGAGCUAC
apparent Kd [1]: 0.00839 µM | apparent Kd [2]: 0.0087 µM

GUAGCUAUCGGAGGAUAUUCAUACCGAAAACGGACAUGAGGAUCACCCAUGUGGCGAAAGUCUUGGGAGAAGGCCGAUAGCUAC
apparent Kd [3]: 0.0392 µM | apparent Kd [4]: 0.00762 µM

GUAGCUAUCGGAGGAUAUUCAUGAUACAUGAGGAUCACCCAUGUUAAAAUGGGAGAAGGCCGAUAGCUACAAGAGCGAAAGCUC
apparent Kd [3]: 0.0411 µM | apparent Kd [4]: 0.00801 µM

GUAGCUAUCGGAGGAUAUUUAUACCGGAAACGGACAUGAGGAUCACCCAUGUGGCGAAAGCCUUGGGAGAAGGCCGAUAGCUAC
apparent Kd [3]: 0.0297 µM | apparent Kd [4]: 0.00423 µM

GUAGUGCUCAUAGGAUAUCGGGAACGACUUAGACAGGUCGUACAUGAGGAUCACCCAUGUAAAGUCGAGAAGGGUGAUCACGCC
apparent Kd [3]: 0.592 µM | apparent Kd [4]: 0.16 µM
